In the library only some 2.7% were active in any assay of this set; here they are far more common.
Rev-erbA mod – modulators of human Rev-erb alpha DNA binding | P20393 | activity, % at 10 µM | 370,000 compounds, 0.79% hits | Rev-erbα–FITC-DNA binding, fluorescence polarization, 90 min;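 active = activity above about 14%, limit read from the data; passing the limit was not always enough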
MC4R antagonist – blocks human MC4R cAMP signaling | P32245 | MC4R-expressing cells, MTII-stimulated cAMP, LANCE TR-FRET | inhibition, % at 6.5 µM | 360,000 compounds, 0.48% hits;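 active = inhibition above its plate's cutoff, the mean of tested wells on that plate plus 3 SD, cut at about 29% in these data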
Target sequence (P32245 whole entry, looked up): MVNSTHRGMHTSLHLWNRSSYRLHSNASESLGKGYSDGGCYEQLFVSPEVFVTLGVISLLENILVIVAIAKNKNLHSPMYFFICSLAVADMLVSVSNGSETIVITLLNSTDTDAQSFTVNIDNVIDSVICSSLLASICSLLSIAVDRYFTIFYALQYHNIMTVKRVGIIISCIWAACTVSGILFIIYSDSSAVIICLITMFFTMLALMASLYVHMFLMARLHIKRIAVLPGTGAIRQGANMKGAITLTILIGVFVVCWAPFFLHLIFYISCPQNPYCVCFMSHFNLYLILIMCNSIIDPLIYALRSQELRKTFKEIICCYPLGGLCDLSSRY
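System – human MC4R-expressing U2OS cells · Also added – Melanotan II · Dosing – one concentration, 6.5 µM nominal · Timing – 30-min compound, 1-h challenge, 1-h detection, room temperature · Measured by – Eu-cAMP/anti-cAMP TR-FRET, emission 671 nm · Replicates – singlicate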
MC4R ag barr – human MC4R agonism via beta-arrestin; U2OS MC4R beta-arrestin complementation, luminescence; percent of melanotan II response, DMSO zero; activation, % at 8.9 µM; 360,000 compounds, 0.98% hits; AID 540308;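 active = activation above a per-plate cutoff, the mean activation of sample wells on that plate plus 3 SD, cut at about 8% in these data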
PG9 Ab binder – small molecules binding HIV-1 gp120 antibody PG9. 360,000 compounds, 0.43% hits. TR-FRET gp120-PG9 antibody binding. AID 624416. inhibition, % at 6.7 µM; in the data active = inhibition above about 8.5%
NR2E3 ag-1 – activates human NR2E3 receptor | CHO-S Gal4-NCOR/VP16-NR2E3 two-hybrid, luciferase | inhibition of corepressor binding, % at 3.98 µM | 360,000 compounds, 0.35% hits | AID 602229;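 active = inhibition above the mean of all tested compounds plus 3 SD, cut at about 70% in these data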;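 note: higher means lower luciferase signal from less NR2E3 corepressor binding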
Target sequence (Q9Y5X4 whole entry, looked up, the tested form may be a part): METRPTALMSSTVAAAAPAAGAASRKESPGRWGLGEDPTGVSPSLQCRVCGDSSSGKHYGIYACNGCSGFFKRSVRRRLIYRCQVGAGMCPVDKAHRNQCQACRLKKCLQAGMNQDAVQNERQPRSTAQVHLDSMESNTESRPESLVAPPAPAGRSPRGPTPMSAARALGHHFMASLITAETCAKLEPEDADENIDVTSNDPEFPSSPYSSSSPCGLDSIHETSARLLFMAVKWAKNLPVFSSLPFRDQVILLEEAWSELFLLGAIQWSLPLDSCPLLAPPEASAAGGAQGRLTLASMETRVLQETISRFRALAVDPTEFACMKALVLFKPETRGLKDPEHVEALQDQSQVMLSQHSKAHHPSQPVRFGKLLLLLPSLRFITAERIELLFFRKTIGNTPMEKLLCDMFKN
NR2E3 ag-2 – agonists of human nuclear receptor NR2E3 | GST-NR2E3/biotin-RetCOR TR-FRET, 1536-well | inhibition of corepressor binding, % at 4.78 µM | 320,000 compounds, 0.12% hits | AID 2300;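 active = percent inhibition above the cutoff of mean plus 3 SD of all tested compounds, set per screening campaign, cut at about 20% in these data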
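Material: NR2E3–RetCOR corepressor complex / Amount: 1.35 nM GST-NR2E3 / Medium: Tris pH 7.5 / Compound: single nominal compound dose of 4.8 µM / Incubation: 5 h at 4 °C / Technique: TR-FRET, Eu(K)-anti-GST donor, streptavidin-D2 acceptor, ex 340, em 617/671 nm / Read-out basis: percent loss of FRET ratio relative to control wells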
U2OS cAMP counter – U2OS forskolin cAMP inhibition counter-screen. shares compounds with MC4R antagonist. parental U2OS, LANCE TR-FRET. inhibition, % at 6.5 µM. 1,600 compounds, 26% hits;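 active = mean inhibition over triplicates above the low-control well mean plus 3 SD, set per campaign, cut at about 13% in these data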;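 note: signal is single emission at 671 nm which falls as cellular cAMP rises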
MC4R cAMP antag – human MC4R cAMP antagonism confirmation. shares compounds with MC4R antagonist. MC4R-expressing cells, MTII-stimulated cAMP, TR-FRET. inhibition, % at 6.5 µM. 1,600 compounds, 27% hits. AID 602195; in the data active = inhibition above about 29%
Hits are given with their value; 0 = inactive; - = no result given.

SMILES | Rev-erbA mod | MC4R antagonist | MC4R ag barr | PG9 Ab binder | NR2E3 ag-1 | NR2E3 ag-2 | U2OS cAMP counter | MC4R cAMP antag
CC(=O)c1sc(-c2ccccc2)cc1NS(=O)(=O)c1ccc(C)cc1 | 0 | 35.5 | 0 | 0 | 0 | 0 | 32.4 | 56.9
CCn1c(CO)nc2c1c(=O)[nH]c(=O)n2Cc1ccccc1 | 0 | 31.1 | 0 | 0 | 0 | 0 | 0 | 0
COc1ccc(C(=O)/C(=C\c2ccco2)N2C=CC=CC2=C(C#N)C#N)cc1 | - | 33 | 0 | - | 0 | 0 | 0 | 36
Cc1cc(C)nc(SCC(=O)N2CCCCC2)n1 | 0 | 0 | 0 | 0 | 0 | 0 | - | -
COc1ccc(-c2nc3c(Cl)cc(C(F)(F)F)cn3c2Cc2cccc(Cl)c2)cc1OC | 0 | - | - | 0 | 0 | - | - | -
CCC(OC(=O)CNS(=O)(=O)c1ccccc1)C(=O)c1ccccc1 (centres undefined) | 0 | 37.3 | 0 | 0 | 0 | 0 | 16.7 | 30.7
O=C(NC1CCCCC1)C(c1cccnc1)N(C(=O)CCl)c1ccc(F)cc1 (centres undefined) | 0 | 0 | 0 | 0 | 0 | 0 | - | -
O=C1CCC(=O)N1CC1CC2CCC1C2 (centres undefined) | 0 | 36.8 | 0 | 0 | 0 | 0 | 0 | 0
O=P(c1ccccc1)(c1ccccc1)C1CCCO1 (centres undefined) | 0 | 0 | 0 | 0 | 0 | 0 | - | -
COc1ccc(NC2=C(C)C(=O)CC2)cc1 | 0 | 0 | 0 | 0 | 0 | 0 | - | -
CCN(CC)S(=O)(=O)c1ccc(OC)c(NC(=O)COc2ccc3c(C)cc(=O)oc3c2)c1 | 0 | 113.6 | 0 | 0 | 0 | 0 | 95.8 | 168.1
N#CC(C#N)=C1C=CC=CN1/C(=C\c1ccco1)C(=O)c1ccccc1 | 0 | 38 | 0 | 0 | 0 | 0 | 14 | 0
COc1ccc(CNC(=O)CSc2nnc(NC(=O)C3CC3)s2)cc1 | 0 | 29 | 0 | 0 | 0 | 0 | 0 | 0
Cc1cc2nc[nH]c2cc1[N+](=O)[O-] | 0 | 28.7 | 0 | 0 | 0 | 0 | 0 | 0
NS(=O)(=O)c1ccc(CNC(=O)c2ccc(NS(=O)(=O)c3ccc4[nH]c(=O)[nH]c4c3)cc2)cc1 | 0 | 0 | 0 | 0 | 0 | 0 | - | -
Cc1ccc(NC(=O)c2oc3ccc(Br)cc3c2C)cc1S(=O)(=O)N1CCOCC1 | 0 | 0 | 0 | 0 | 0 | - | - | -
Cc1c(N2C(=O)c3ccc(Br)cc3C2=O)c(=O)n(-c2ccccc2)n1C | 0 | 0 | 0 | 0 | 0 | 0 | - | -
COc1cc2c(=O)n(CCCC(=O)NCC3CCCO3)c(=O)n(CC(=O)c3ccc(F)cc3)c2cc1OC (centres undefined) | 0 | 30.3 | 0 | 0 | 0 | 0 | 0 | 0
O=C(CCl)c1ccc2c(c1)CCN2C(=O)C1CCCCC1 | 0 | 30.2 | 0 | 0 | 0 | 0 | 0 | 0
O=C(NCCCn1ccnc1)c1cc2ccccc2o1 | 0 | 0 | 0 | 0 | 0 | 0 | - | -
CCCCCCCN(c1ccccc1)[C@@H]1C[C@H]2CCCC(=O)N3CC[C@@H](C1)[C@@H]23 | 0 | 33.8 | 0 | 0 | 0 | - | 0 | 33.8
Cc1cc(=O)n(CC(C)C)c(O)c1C#N | 0 | 0 | 0 | 0 | 0 | 0 | - | -
Cn1cc(/C=C/c2cc[n+](C)cc2)c2cc(F)ccc21 | - | 0 | 0 | - | 0 | 0 | - | -
C/C(=N\NS(=O)(=O)c1ccc(C)cc1)c1cc2ccccc2oc1=O | 0 | 30 | 0 | 0 | 0 | 0 | 0 | 0
O=c1c(O)cccc2cc(O)c(O)c(O)c12 | 0 | 0 | 0 | 0 | 0 | 0 | - | -
SMILES | Rev-erbA mod | MC4R antagonist | MC4R ag barr | PG9 Ab binder | NR2E3 ag-1 | NR2E3 ag-2 | U2OS cAMP counter | MC4R cAMP antag
COc1cc(OC)cc(C(=O)N2CCN(Cc3ccccc3[N+](=O)[O-])CC2)c1 | 0 | 29 | 0 | 0 | 0 | 0 | 0 | 0
OC(c1ccc(F)cc1)c1ncc(-c2ccc(Oc3ccccc3)cc2)[nH]1 (centres undefined) | 0 | 0 | 0 | 0 | 0 | - | - | -
CC1CCCC(NC(=O)CSc2ccc(F)cc2)C1C (centres undefined) | 0 | 32 | 0 | 0 | 0 | 0 | 0 | 0
CC(=O)Oc1cccc(Nc2ncnc3ccccc23)c1 | 0 | 0 | 0 | 0 | 0 | 0 | - | -
COc1cccc(Nc2nnc(SCC3CCCCO3)s2)c1 (centres undefined) | 0 | 0 | 0 | 0 | 0 | 0 | - | -
Cc1cc(-c2nnc(SCC(=O)c3ccc(Cl)cc3)o2)no1 | 0 | 0 | 0 | 0 | 0 | 0 | - | -
CC(C)(C)OC(=O)NCCc1nnc(S(=O)(=O)Cc2ccc(Cl)cc2Cl)o1 | 0 | 31.0 | 0 | 0 | 0 | 0 | 0 | 37.8
CCOC(=O)c1c(NC(=O)CCl)sc(CN(C)C)c1-c1ccccc1 | 0 | 48 | 0 | 0 | 0 | 0 | 23 | 41
CCOC(=O)Cn1nnnc1CN(Cc1ccccc1)Cc1cc2cc(CC)ccc2[nH]c1=O | 0 | 29.7 | 0 | 0 | 0 | 0 | 0 | 0
Cc1ccc(-n2c(Cc3cccs3)nnc2SCC(=O)Nc2ccc(S(N)(=O)=O)cc2)cc1 | 0 | 0 | 0 | 0 | 0 | 0 | - | -
COc1ccc(-n2c(=S)[nH]c3sc(-c4ccccc4)cc3c2=O)c(OC)c1 | 0 | 33 | 0 | 0 | 0 | 0 | 15 | 0
N#C/C(=C\c1ccc(O)cc1)C(=O)N1CCCC1 | 0 | 0 | 0 | 0 | 0 | 0 | - | -
O=C(CN1C(=O)c2cccc([N+](=O)[O-])c2C1=O)N1CCN(c2ccc(F)cc2)CC1 | 0 | 34.4 | 0 | 0 | 0 | 0 | 26.7 | 43.4
COc1ccc(NC(=O)CN2C(=O)C(C)SC(C)C2=O)cc1 (centres undefined) | 0 | 31 | 0 | 0 | 0 | 0 | 0 | 0
CN(c1cccc(NC(=O)c2ccc(N(C)S(=O)(=O)c3ccccc3)cc2)c1)S(C)(=O)=O | 0 | 42 | 0 | 0 | 0 | 0 | 0 | 0
CCCS(=O)(=O)N1CCCC(c2nc(-c3cccc(OC)c3)no2)C1 (centres undefined) | 0 | 0 | 0 | 0 | 0 | 0 | - | -
CCOC(=O)c1c(NC(=O)COC(=O)CNC(=O)c2ccc(Cl)cc2Cl)sc(C(=O)N(C)C)c1C | 0 | 30.9 | 0 | 0 | 0 | 0 | 0 | 0
CNC(=O)COC(=O)c1ccccc1Nc1ccccc1 | 0 | 0 | 0 | 0 | 0 | 0 | - | -
O=C(/C=C/c1ccc(Cl)cc1)c1ccc([N+](=O)[O-])o1 | 0 | 40.4 | 0 | 0 | 0 | 0 | 0 | 0
CCOC(=O)c1ccc2ncc(C(=O)OCC)c(Nc3ccc(N4CCOCC4)cc3)c2c1 | 0 | 47.6 | 0 | 0 | 0 | 0 | 0 | 48.1
Cc1ccc(S(=O)(=O)C=CS(=O)(=O)c2ccc(C)cc2)cc1 | 0 | 42 | 0 | 0 | 0 | - | 0 | 0
CCN(CC)CCN1C(=O)C(O)=C(C(=O)c2cc3cccc(OC)c3o2)C1c1cccs1 (centres undefined) | - | - | - | - | - | 0 | - | -

Screening results deposited in PubChem BioAssay by several laboratories.
